# Test results reported in ChEMBL document CHEMBL1131626 (J Med Chem, 1998).
# Legend:
# [1] = biological target: T1, Progesterone receptor (Homo sapiens) (UniProt P06401); assay: Efficacy for progesterone receptor relative to progesterone
# T1 sequence (whole entry): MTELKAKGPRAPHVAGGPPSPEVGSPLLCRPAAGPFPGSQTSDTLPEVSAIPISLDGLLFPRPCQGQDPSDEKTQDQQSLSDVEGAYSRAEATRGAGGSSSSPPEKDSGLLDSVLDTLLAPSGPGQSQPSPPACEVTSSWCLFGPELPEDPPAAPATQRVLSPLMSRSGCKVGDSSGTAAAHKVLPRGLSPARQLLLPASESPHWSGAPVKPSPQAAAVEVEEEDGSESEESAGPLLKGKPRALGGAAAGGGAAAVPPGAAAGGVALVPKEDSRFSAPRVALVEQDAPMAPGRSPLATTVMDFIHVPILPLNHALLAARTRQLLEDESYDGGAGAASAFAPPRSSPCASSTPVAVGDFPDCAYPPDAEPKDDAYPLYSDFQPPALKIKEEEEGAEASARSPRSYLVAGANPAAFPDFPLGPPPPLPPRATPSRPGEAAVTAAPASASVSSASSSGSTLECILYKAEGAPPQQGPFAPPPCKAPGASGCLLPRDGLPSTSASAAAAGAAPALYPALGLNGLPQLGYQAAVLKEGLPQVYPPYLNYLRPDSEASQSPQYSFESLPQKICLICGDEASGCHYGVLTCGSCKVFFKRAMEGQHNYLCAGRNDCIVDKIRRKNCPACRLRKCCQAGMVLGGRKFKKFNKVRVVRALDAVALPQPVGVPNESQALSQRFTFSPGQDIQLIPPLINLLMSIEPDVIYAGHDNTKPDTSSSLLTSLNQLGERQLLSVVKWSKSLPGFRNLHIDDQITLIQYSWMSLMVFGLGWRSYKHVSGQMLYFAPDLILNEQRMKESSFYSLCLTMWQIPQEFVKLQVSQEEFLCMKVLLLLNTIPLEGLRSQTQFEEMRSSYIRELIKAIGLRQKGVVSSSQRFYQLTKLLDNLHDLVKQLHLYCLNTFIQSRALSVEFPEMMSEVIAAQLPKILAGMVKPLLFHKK
# Glucocorticoid receptor = biological target: T2, Glucocorticoid receptor (Homo sapiens, UniProt P04150); assay: Binding affinity for baculovirus-expressed human glucocorticoid receptor
# T2 sequence (P04150 whole entry): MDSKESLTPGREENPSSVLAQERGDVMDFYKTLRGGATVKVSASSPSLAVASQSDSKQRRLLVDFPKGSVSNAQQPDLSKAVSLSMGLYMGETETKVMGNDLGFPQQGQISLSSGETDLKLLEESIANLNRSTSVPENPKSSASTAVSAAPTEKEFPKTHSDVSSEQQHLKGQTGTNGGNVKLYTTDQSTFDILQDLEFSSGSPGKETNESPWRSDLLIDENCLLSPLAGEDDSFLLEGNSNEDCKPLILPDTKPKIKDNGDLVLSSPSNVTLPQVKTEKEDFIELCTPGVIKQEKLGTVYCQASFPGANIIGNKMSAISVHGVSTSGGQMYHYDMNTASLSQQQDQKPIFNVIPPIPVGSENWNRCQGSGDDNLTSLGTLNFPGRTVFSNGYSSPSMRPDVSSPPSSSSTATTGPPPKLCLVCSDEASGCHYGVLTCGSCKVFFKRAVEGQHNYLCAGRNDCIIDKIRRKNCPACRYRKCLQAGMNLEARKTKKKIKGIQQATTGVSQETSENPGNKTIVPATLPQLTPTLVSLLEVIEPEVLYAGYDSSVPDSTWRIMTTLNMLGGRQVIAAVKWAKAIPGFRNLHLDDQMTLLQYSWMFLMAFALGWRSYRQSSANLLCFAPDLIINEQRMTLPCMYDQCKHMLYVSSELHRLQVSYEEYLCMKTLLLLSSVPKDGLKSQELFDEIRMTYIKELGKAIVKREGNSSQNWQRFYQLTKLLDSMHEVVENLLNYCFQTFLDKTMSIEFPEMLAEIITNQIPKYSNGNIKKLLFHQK
# [2] = biological target: T3, Progesterone receptor (Rattus norvegicus) (UniProt Q63449); assay: Fold induction as increase in BrdU labeling index over estrone treatment alone in lobular-aveolar rat mammary buds by progestin treatment at 3 mg/kg; assay type: functional, organism-based; set-up: dose 3 mg/kg
# T3 sequence (whole entry): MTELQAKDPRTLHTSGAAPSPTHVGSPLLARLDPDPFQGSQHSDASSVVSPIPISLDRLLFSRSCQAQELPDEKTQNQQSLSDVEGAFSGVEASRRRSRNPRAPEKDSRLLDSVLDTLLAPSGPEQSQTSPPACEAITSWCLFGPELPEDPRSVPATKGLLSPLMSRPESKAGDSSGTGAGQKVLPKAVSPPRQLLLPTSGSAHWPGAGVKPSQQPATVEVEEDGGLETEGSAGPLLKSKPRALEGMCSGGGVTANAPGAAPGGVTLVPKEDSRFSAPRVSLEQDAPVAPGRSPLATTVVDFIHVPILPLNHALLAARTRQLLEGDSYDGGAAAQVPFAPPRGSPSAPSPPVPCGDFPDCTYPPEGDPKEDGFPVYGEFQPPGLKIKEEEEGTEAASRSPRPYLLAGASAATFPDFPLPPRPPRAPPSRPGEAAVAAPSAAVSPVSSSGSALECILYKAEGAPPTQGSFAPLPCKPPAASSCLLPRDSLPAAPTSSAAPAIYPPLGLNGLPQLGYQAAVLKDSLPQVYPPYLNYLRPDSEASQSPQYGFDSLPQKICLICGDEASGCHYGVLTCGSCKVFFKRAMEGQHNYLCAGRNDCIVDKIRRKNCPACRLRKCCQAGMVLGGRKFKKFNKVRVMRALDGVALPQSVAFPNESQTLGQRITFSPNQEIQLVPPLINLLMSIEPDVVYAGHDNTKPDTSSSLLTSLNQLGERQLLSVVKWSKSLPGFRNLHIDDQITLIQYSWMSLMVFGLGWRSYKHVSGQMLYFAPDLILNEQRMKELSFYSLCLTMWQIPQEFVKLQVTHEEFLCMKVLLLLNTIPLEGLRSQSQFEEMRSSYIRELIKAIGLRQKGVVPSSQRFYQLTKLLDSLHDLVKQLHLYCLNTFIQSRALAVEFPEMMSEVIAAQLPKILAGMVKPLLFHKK
# Procedure, shortened: (§1)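 Ovariectomized Sprague-Dawley rats, 4-5 weeks old, groups of 4-5, given estrone 10 µg sc plus oral compound in corn oil (0.5 mL) for 3 days. On day 4, BrdU 200 mg/kg ip; mammary glands taken 3 h later. Frozen sections stained with anti-BrdU/FITC. Labeling index = labeled/lobular area, averaged over 12 fields per gland, as fold over estrone alone.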
# Progesterone receptor [3] = biological target: T4, Progesterone receptor (Homo sapiens, UniProt P06401); assay: Effective concentration for half-maximal activation of human progesterone receptor expressed in CV-1 cells; assay type: cell-based
# T4 sequence (P06401 whole entry): T1 sequence (whole entry)
# Progesterone receptor [4] = biological target: T4, Progesterone receptor; assay: Binding affinity for baculovirus-expressed human progesterone receptor isoform A
# [5] = biological target: T3, Progesterone receptor (Rattus norvegicus); assay: Fold induction as increase in BrdU labeling index over estrone treatment alone in lobular-aveolar rat mammary buds by progestin treatment; assay type: functional; procedure, shortened: as §1
# [6] = biological target: T5, Progesterone receptor (Mus musculus) (UniProt Q00175); assay: Effect on pregnancy in mice as corpora lutea at 3 mg/mouse dose with simultaneous 0.5 mg RU-486 dose; assay type: functional, organism-based
# T5 sequence (whole entry): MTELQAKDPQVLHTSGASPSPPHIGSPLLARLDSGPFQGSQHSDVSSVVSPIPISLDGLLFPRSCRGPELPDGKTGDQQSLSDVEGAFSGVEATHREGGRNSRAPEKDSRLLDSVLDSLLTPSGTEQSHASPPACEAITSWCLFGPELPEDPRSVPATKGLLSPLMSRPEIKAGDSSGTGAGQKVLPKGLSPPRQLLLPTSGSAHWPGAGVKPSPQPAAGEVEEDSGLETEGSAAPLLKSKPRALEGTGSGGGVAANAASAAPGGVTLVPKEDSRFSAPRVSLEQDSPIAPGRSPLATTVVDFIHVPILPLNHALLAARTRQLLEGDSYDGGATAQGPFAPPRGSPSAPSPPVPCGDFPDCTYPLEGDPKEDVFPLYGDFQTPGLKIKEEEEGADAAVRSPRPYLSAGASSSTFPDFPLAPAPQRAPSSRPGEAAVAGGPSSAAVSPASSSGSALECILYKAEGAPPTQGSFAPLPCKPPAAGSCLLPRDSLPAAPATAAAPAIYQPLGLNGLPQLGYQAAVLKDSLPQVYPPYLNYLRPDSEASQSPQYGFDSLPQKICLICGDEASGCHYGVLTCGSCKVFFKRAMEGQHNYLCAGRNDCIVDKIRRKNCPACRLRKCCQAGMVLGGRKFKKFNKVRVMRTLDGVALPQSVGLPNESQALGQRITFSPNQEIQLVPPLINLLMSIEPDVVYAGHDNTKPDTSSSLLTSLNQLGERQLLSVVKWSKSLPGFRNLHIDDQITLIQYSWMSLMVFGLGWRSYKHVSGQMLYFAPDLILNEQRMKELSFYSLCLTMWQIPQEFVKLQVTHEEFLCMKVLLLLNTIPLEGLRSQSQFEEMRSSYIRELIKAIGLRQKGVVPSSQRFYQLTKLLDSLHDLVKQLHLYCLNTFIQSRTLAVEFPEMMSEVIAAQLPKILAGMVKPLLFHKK
# Procedure, shortened: (§2)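 Mature virgin ICR mice, 10-12 weeks old, mated overnight; vaginal plug marks day 1. Oral RU486 0.5 mg (~15 mg/kg), alone or with test compound (mg/mouse), on days 2-4. Compounds in ethanol diluted with corn oil, 0.1 mL. Oil controls. Necropsy on day 8 to count corpora lutea and implantation sites and to score pregnancy. Student t-test.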
# [7] = biological target: T5, Progesterone receptor (Mus musculus); assay: Effect on pregnancy in mice as corpora lutea at 1 mg/mouse dose with simultaneous 0.5 mg RU-486 dose; assay type: functional, organism-based; procedure, shortened: as §2
# [8] = biological target: T5, Progesterone receptor (Mus musculus); assay: Effect on pregnancy in mice as implantation at 1 mg/mouse dose with simultaneous 0.5 mg RU-486 dose; assay type: functional; procedure, shortened: as §2
# [9] = biological target: T5, Progesterone receptor (Mus musculus); assay: Effect on pregnancy in mice as implantation at 3 mg/mouse dose with simultaneous 0.5 mg RU-486 dose; assay type: functional; procedure, shortened: as §2
# [10] = biological target: T5, Progesterone receptor (Mus musculus); assay: Effect on pregnancy in mice as percent pregnant at 1 mg/mouse dose with simultaneous 0.5 mg RU-486 dose; assay type: functional; procedure, shortened: as §2
# [11] = biological target: T5, Progesterone receptor (Mus musculus); assay: Effect on pregnancy in mice as percent pregnant at 3 mg/mouse dose with simultaneous 0.5 mg RU-486 dose; assay type: functional; procedure, shortened: as §2
# [12] = biological target: T5, Progesterone receptor (Mus musculus); assay: Effect on pregnancy in mice as number pregnant/mated at 1 mg/mouse dose with simultaneous 0.5 mg RU-486 dose; out of 10; assay type: functional; procedure, shortened: as §2
# [13] = biological target: T5, Progesterone receptor (Mus musculus); assay: Effect on pregnancy in mice as number pregnant/mated at 3 mg/mouse dose with simultaneous 0.5 mg RU-486 dose; out of 10; assay type: functional; procedure, shortened: as §2
smiles,measurement,setting,value
CC1=CC(C)(C)Nc2ccc3c(c21)C(c1cccc(Cl)c1)Oc1ccc(Cl)cc1-3 (racemic),Efficacy,[1],95
same,Ki,Glucocorticoid receptor,6.3 nM
"CC1=CC(C)(C)Nc2ccc3c(c21)C(c1cccc(Cl)c1)Oc1ccc(F)cc1-3 (single isomer, unassigned; (+)) [listing 1 of 2 here]",Efficacy,[1],83
"CC1=CC(C)(C)Nc2ccc3c(c21)C(c1cccc(Cl)c1)Oc1ccc(F)cc1-3 (single isomer, unassigned; (-)) [listing 1 of 2 here]",Efficacy,[1],125
same,Fold induction,[2],3.6
"CC1=CC(C)(C)Nc2ccc3c(c21)C(c1cccc(Cl)c1)Oc1ccc(F)cc1-3 (single isomer, unassigned; (+)) [listing 2 of 2 here]",EC50,Progesterone receptor [3],135 nM
same,Ki,Progesterone receptor [4],30 nM
CC1=CC(C)(C)Nc2ccc3c(c21)C(c1cccc(Cl)c1)Oc1ccc(F)cc1-3 (racemic) [listing 1 of 2 here],Ki,Glucocorticoid receptor,133 nM
"CC1=CC(C)(C)Nc2ccc3c(c21)C(c1ccc(Cl)c(C)c1)Oc1ccc(F)cc1-3 (single isomer, unassigned; (-)) [listing 1 of 2 here]",Efficacy,[1],99
same,Fold induction,[2],2.5
CC1=CC(C)(C)Nc2ccc3c(c21)C(c1ccc(Cl)c(C)c1)Oc1ccc(F)cc1-3 (racemic) [listing 1 of 2 here],Efficacy,[1],97
CC1=CC(C)(C)Nc2ccc3c(c21)C(c1ccc(Cl)c(C)c1)Oc1ccc(F)cc1-3 (racemic) [listing 2 of 2 here],Ki,Glucocorticoid receptor,210 nM
CC1=CC(C)(C)Nc2ccc3c(c21)C(c1ccc(Cl)c(C)c1)Oc1ccc(Cl)cc1-3 (racemic),Efficacy,[1],73
same,Ki,Glucocorticoid receptor,14 nM
CC1=CC(C)(C)Nc2ccc3c(c21)C(c1cccc(Cl)c1)Oc1ccc(F)cc1-3 (racemic) [listing 2 of 2 here],Efficacy,[1],117
CC1=CC(C)(C)Nc2ccc3c(c21)C(c1ccc(Cl)c(C)c1)Oc1ccc(F)cc1-3 (stereo in doubt) [listing 1 of 2 here],EC50,Progesterone receptor [3],147 nM
same,Ki,Progesterone receptor [4],60 nM
C[C@]12CC[C@@H]3c4ccc(O)cc4CC[C@H]3[C@@H]1CCC2=O,Fold induction,[5],1
same,Fold induction,[2],24
CC#C[C@]1(O)CC[C@H]2[C@@H]3CCC4=CC(=O)CCC4=C3[C@@H](c3ccc(N(C)C)cc3)C[C@@]21C.CC1=CC(C)(C)Nc2ccc3c(c21)C(c1ccc(Cl)c(C)c1)Oc1ccc(F)cc1-3,Corpora lutea,[6],13.8
same,Corpora lutea,[7],13
same,Implants,[8],2.2
same,Implants,[9],6.6
same,Pregnant,[10],30%
same,Pregnant,[11],50%
same,No. pregnant/mated,[12],3
same,No. pregnant/mated,[13],5
"CC1=CC(C)(C)Nc2ccc3c(c21)C(c1ccc(Cl)c(C)c1)Oc1ccc(F)cc1-3 (single isomer, unassigned; (-)) [listing 2 of 2 here]",EC50,Progesterone receptor [3],2.4 nM
same,Ki,Progesterone receptor [4],0.4 nM
CC1=CC(C)(C)Nc2ccc3c(c21)C(c1ccc(Cl)c(C)c1)Oc1ccc(F)cc1-3 (stereo in doubt) [listing 2 of 2 here],Efficacy,[1],43
"CC1=CC(C)(C)Nc2ccc3c(c21)C(c1cccc(Cl)c1)Oc1ccc(F)cc1-3 (single isomer, unassigned; (-)) [listing 2 of 2 here]",EC50,Progesterone receptor [3],1.3 nM
same,Ki,Progesterone receptor [4],0.1 nM
